Measurements collected from several papers.
Each line is one published result; the experiments were not run side by side.
HTR1A: 5-hydroxytryptamine receptor 1A (HTR1A, Homo sapiens, UniProt P08908)
Fibroblast growth factor 14: Fibroblast growth factor 14 (Homo sapiens, UniProt Q92915)

`CCN1/C(=C/C(C)=O)Sc2ccc(F)cc21` gave an inhibition of 1.73% (HTR1A; ligand displacement, radioligand; 10 µM).
The inhibition of `NC/C(=C\F)COc1cccc(Cn2c(=S)[nH]c(=O)c3[nH]cnc32)c1` is reported as under 50% (Glucocorticoid receptor (NR3C1, Homo sapiens, UniProt P04150); ligand displacement, radioligand; 10 µM).
With `Cc1cccc(NC(=O)Cn2cc(CO)c3ccccc32)c1` the kon was 8900 M⁻¹ s⁻¹ (Fibroblast growth factor 14; binding, SPR).
`C#Cc1cc(-c2cc(Nc3nc(N[C@@H](C)c4ccc(F)cn4)ncc3Cl)n[nH]2)ccc1C=O` gave an inhibition of 3.89% (Serine/threonine-protein kinase TAO2 (TAOK2, Homo sapiens, UniProt Q9UL54); enzyme activity, inhibitor; 0.2 µM).
The remaining binding of `C[C@]1(O)CCCN(c2nc(Nc3ccc(S(=O)(=O)N[C@H]4CC[C@H](CN5CCN(c6ccc(C7CCC(=O)NC7=O)cc6F)CC5)CC4)cc3Cl)ncc2C(F)(F)F)C1` (stereo partly shown) is reported as 12% (Leucine-rich repeat serine/threonine-protein kinase 2 (LRRK2, Homo sapiens, UniProt Q5S007, G2019S); binding, competition with immobilised ligand; 1 µM).
For `Cc1nc(CSc2nc(-c3ccc(C(C)(C)C)cc3)n[nH]2)cs1`, the ΔTm was 0.3 °C (Fibroblast growth factor 14; thermal stability; 25 µM).
For `Cc1cc(F)cc2c(CCC(=O)N[C@@H]3C(=O)NC[C@H]3O)c(-c3ccc(F)cc3)[nH]c12`, the inhibition was -8% (HTR1A; cell-free assay; 10 µM).
The koff of `O=c1cc(-c2ccc([N+](=O)[O-])cc2)[nH]c2c(-c3ccc(Cl)cc3)c(Cc3ccccc3)nn12` is reported as 0.00101 s⁻¹ (Fibroblast growth factor 14; binding, SPR).
`C1=C/COCc2cc(ccc2OCCN2CCCC2)Nc2nccc(n2)-c2cccc(c2)COC/1` gave a remaining binding of 53% (Death-associated protein kinase 3 (DAPK3, Homo sapiens, UniProt O43293); binding; 0.1 µM).
`COc1ccc2oc(-c3ccc4nc(N)oc4c3)c/c(=N\c3ccccc3NC(=O)CCN)c2c1` has a remaining binding of 85% (Serine/threonine-protein kinase BRSK2 (BRSK2, Homo sapiens, UniProt Q8IWQ3); binding; 1 µM).
The activity vs control of `CC(=O)ON=C1C=CC(=C(C#N)c2ccccc2)C=C1` is reported as 77% (Casein kinase I isoform epsilon (CSNK1E, Homo sapiens, UniProt P49674); enzyme activity, inhibitor, ADP detection; 2 µM).
The remaining binding of `CCCCC(=O)Nc1ccc(-c2ccc3ncn(CCC)c(=O)c3c2)cn1` is reported as 87% (cAMP-dependent protein kinase catalytic subunit beta (PRKACB, Homo sapiens, UniProt P22694); binding, competition with immobilised ligand; 0.5 µM).
`CC(=O)Nc1ccc(Oc2ccc3c(c2)C(=O)N(c2cc(C)ccc2C)C3=O)cc1` gave a kon of 69300 M⁻¹ s⁻¹ (Fibroblast growth factor 14; binding, SPR).
